HIV Env fusion = inhibitors of HIV Env-mediated cell fusion; HeLa-JRFL Env/CEM21 cell fusion, luciferase; inhibition, % at 12.3 µM; actives 1.1% (n = 360,000); AID 651610;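 active means mean replicate inhibition score of at least 50 and every replicate individually at or above 50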
miR122 inh = blocks miR-122 activity in Huh7 sensor cells. Huh7 miR-122 Renilla luciferase sensor, 48 h; neutral wells = 0, positive control = 100. actives 0.3% (n = 340,000). AID 602342. activation (reporter increase), % at 12.5 µM;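 active means mean replicate activation score at least 90 and every replicate individually at or above 90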;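 further: higher luciferase means less miR-122 activity so hits act as miR-122 inhibitors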
rRNA inh HTS = selective bacterial rRNA inhibition in E. coli; E. coli WT GFP vs humanized-ribosome RFP mutants, fluorescence, 24 h; hits give low values; DMSO median 0, no signal -100; GFP signal change (wild-type ribosome), % (concentration not given with the values); actives 1.6% (n = 350,000);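 active means significant combined selectivity score with lowered wild-type GFP, culture density cut under 30%, mutant RFP and density less affected; inactive means any of these conditions unmet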
Vif inh = blocks HIV Vif function; HEK293T cells, Vif self-association by quenched fluorescence, imaging, 24 h; inhibition, % at 7.49 µM; actives 0.35% (n = 340,000); in the data active means inhibition above about 50%, passing the limit was not always enough
FN deposition inh = fibronectin deposition inhibition | AH1F fibroblasts, Alexa488-fibronectin deposition fluorescence, overnight | AID 743247 | actives 0.086% (n = 350,000) | inhibition, % at 12.6 µM;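 active means mean inhibition across replicates of 30% or more, regardless of how many single replicates reach that level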
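material = AH1F fibroblast monolayer depositing Alexa488-labelled fibronectin into matrix | amount = 10000 AH1F cells/well | buffer or medium = DMEM plus 2% serum, read in PBS | incubation = 1 h cell adhesion before compound, then overnight fibronectin incubation | detection = fluorescence at 485 nm excitation, 525 nm emission | evaluation = percent inhibition as loss of matrix-bound fibronectin fluorescence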
S100A4 MyoIIA = S100A4-myosin IIA interaction inhibition; actives 0.14% (n = 360,000); AID 652163; S100A4/TAMRA-MyoIIA peptide fluorescence polarization; P26447; inhibition, % at 10.7 µM;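 active means mean inhibition of at least 70% across replicates, with every replicate also reaching that level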
Target sequence (P26447 whole entry, looked up): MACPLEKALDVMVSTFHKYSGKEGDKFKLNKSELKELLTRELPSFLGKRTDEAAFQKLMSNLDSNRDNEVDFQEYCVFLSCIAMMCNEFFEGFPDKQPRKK
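Material: S100A4 monomer protein / Buffer or medium: 50 mM HEPES pH 7.2, 10 mM CaCl2, 100 mM KCl / Times: 5 min incubation before reading / Benchmarks: neutral control DMSO, positive control TFP / Reagent: labelled myosin peptide probe, 5 nM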
Large screens that a line does not name were inactive; ! = not confirmed by another sample; [ ] = remark or other dose. Hits are enriched below; roughly 2.6% of the tested compounds scored in any of these assays.

O=C(Cc1ccccc1)N1CCCC(c2nc(-c3ccc(S(=O)(=O)N4CCCC4)cc3)no2)C1 (stereo unspecified)	rRNA inh HTS -26 (no result: HIV Env fusion, FN deposition inh)
Nc1ccc(S(=O)(=O)c2ccc(N)nc2)cc1	Vif inh 57
CCCNC(=O)N1[C@@H](CO)[C@@H](c2ccc(C3=CCCC3)cc2)[C@@H]1CNC(=O)CC	none (no result: HIV Env fusion, Vif inh, S100A4 MyoIIA)
C[C@H](CO)N1C[C@H](C)[C@@H](CN(C)Cc2ccc(C(F)(F)F)cc2)OCc2cn(nn2)CCCC1=O	none (no result: HIV Env fusion, Vif inh, S100A4 MyoIIA)
Oc1cccc2ccc(Nc3ccccn3)nc12	HIV Env fusion 60 (no result: rRNA inh HTS, S100A4 MyoIIA)
C[C@H]1CN([C@@H](C)CO)C(=O)c2ccccc2-c2ccccc2CO[C@H]1CN(C)Cc1ccc(F)cc1	HIV Env fusion 73[16.7 µM] (no result: miR122 inh, Vif inh)
Cc1noc(C)c1NC(=O)Nc1ccc2c(c1)C(=O)N([C@H](C)CO)C[C@H](C)[C@H](CN(C)S(=O)(=O)c1ccc(Cl)cc1)OCCCC[C@H](C)O2	none (no result: Vif inh)
COc1ccc2c(c1)C(c1ccc(N3CCOCC3)cc1)=NNC(c1cccnc1)=N2	rRNA inh HTS -17 (no result: miR122 inh)
CCOC(=O)COc1nc2c(c(-c3ccco3)c1C#N)CCc1ccccc1-2	HIV Env fusion 56.7
O=C(Nc1cc(Cl)cc(Cl)c1)C1CCC(=O)N1Cc1ccccc1Cl (stereo unspecified)	HIV Env fusion 53 (no result: rRNA inh HTS, S100A4 MyoIIA)
COc1ccc2c3c([nH]c2c1)[C@H](CO)N(C(=O)NC(C)C)CC31CCN(C(=O)c2cccnc2)CC1	none (no result: miR122 inh, Vif inh, FN deposition inh)
O=C(C[C@@H]1C[C@H]2c3cc(NC(=O)CC4CC4)ccc3O[C@H]2[C@@H](CO)O1)NCc1ccccc1F	none (no result: HIV Env fusion, Vif inh)
CC(C)NC(=O)Nc1ccc2c(c1)CC(=O)N(C)C[C@H](C)[C@H](CN(C)S(C)(=O)=O)O2	none (no result: HIV Env fusion, miR122 inh, Vif inh, S100A4 MyoIIA)
COc1ccc(S(=O)(=O)N(C)C[C@@H]2OCCCC[C@@H](C)Oc3ccc(NS(=O)(=O)c4cccs4)cc3C(=O)N([C@@H](C)CO)C[C@@H]2C)cc1	none (no result: Vif inh, FN deposition inh)
CCNC(=O)C[C@H]1CC[C@@H]2[C@@H](COc3ccc(NC(=O)Cc4cccs4)cc3C(=O)N2C)O1	HIV Env fusion 65.0[16.7 µM] (no result: Vif inh)
CC1CCC(NC(=S)NCCN(C)C)CC1 (stereo unspecified)	none
C[C@@H]1CN([C@@H](C)CO)C(=O)Cc2cc(NC(=O)Nc3ccc(F)cc3)ccc2O[C@H]1CN(C)CC1CCCCC1	none (no result: Vif inh, FN deposition inh)
CC1CC(=O)NN=C1c1ccc(N(C)C)c([N+](=O)[O-])c1 (stereo unspecified)	HIV Env fusion 73 (no result: rRNA inh HTS, S100A4 MyoIIA)
COc1ccc(CNS(=O)(=O)c2ccc3c(c2)NC(=O)C(C)S3)cc1 (stereo unspecified)	rRNA inh HTS -19
O=C(NNc1ccc([N+](=O)[O-])cc1[N+](=O)[O-])C1C2CCCCC21 (stereo unspecified)	none (no result: miR122 inh, FN deposition inh)
Cn1c(SCC(=O)c2ccccc2)nnc1-c1ccccn1	none
CO[C@@H]1CN(C)C(=O)c2ccc(NC(=O)C3CCOCC3)cc2OC[C@@H](C)NC[C@@H]1C	none (no result: miR122 inh, Vif inh, S100A4 MyoIIA)
Cn1cc(CCCC(=O)NCc2ccc(F)cc2)c2ccccc21	rRNA inh HTS -36.7 (no result: miR122 inh)
CCCNC(=O)C[C@H]1CC[C@H]2[C@H](COc3ccc(NC(=O)Cc4cccs4)cc3C(=O)N2C)O1	miR122 inh 166.7[16.7 µM] (no result: Vif inh, S100A4 MyoIIA)
CCN(CC)S(=O)(=O)c1ccc(N2CCOCC2)c(NS(=O)(=O)c2ccc(C(C)C)cc2)c1	miR122 inh 106
C[C@@H]1CN([C@H](C)CO)C(=O)c2cc(NC(=O)Nc3ccccc3)ccc2O[C@H]1CN(C)Cc1ccncc1	none (no result: Vif inh, FN deposition inh)
CCOC(=O)c1ccc(NC(=O)Nc2ccc(OC)c(OC)c2)cc1	none (no result: rRNA inh HTS, FN deposition inh, S100A4 MyoIIA)
CC(C)[C@H](NC(=O)c1ccccc1Cl)C(=O)Nc1nc(-c2ccccn2)cs1	rRNA inh HTS -28.7
COc1ccc(-c2ccc3c(N)c(C(=O)c4ccc(OC)c(OC)c4)sc3n2)cc1	Vif inh 148.3 (no result: rRNA inh HTS, S100A4 MyoIIA)
C[C@H](CO)N1C[C@H](C)[C@H](CN(C)S(=O)(=O)c2cccc(F)c2)Oc2cc(Br)ccc2S1(=O)=O	HIV Env fusion 78![16.7 µM] (no result: Vif inh)

Screens as filed in PubChem.
